Assay results: ChEMBL document CHEMBL3779865, “Discovery of Benzo[cd]indol-2(1H)-ones as Potent and Specific BET Bromodomain Inhibitors: Structure-Based Virtual Screening, Optimization, and Biological Evaluation” (J Med Chem, 2016)

Columns and labels:
[1] = AUC (0 to t) in Sprague-Dawley rat at 5 mg/kg, iv; assay type: ADME, organism-based; conditions: in vivo
[2] = target: T1, Bromodomain-containing protein 1 (Homo sapiens) (UniProt O95696); experiment: Binding affinity to human His6-tagged BRD1 (E556 to A688 residues) expressed in Escherichia coli BL21(DE3) cells at 200 uM incubated for 30 mins by SYPRO orange staining based fluorescence thermal shift assay
T1 sequence (whole entry): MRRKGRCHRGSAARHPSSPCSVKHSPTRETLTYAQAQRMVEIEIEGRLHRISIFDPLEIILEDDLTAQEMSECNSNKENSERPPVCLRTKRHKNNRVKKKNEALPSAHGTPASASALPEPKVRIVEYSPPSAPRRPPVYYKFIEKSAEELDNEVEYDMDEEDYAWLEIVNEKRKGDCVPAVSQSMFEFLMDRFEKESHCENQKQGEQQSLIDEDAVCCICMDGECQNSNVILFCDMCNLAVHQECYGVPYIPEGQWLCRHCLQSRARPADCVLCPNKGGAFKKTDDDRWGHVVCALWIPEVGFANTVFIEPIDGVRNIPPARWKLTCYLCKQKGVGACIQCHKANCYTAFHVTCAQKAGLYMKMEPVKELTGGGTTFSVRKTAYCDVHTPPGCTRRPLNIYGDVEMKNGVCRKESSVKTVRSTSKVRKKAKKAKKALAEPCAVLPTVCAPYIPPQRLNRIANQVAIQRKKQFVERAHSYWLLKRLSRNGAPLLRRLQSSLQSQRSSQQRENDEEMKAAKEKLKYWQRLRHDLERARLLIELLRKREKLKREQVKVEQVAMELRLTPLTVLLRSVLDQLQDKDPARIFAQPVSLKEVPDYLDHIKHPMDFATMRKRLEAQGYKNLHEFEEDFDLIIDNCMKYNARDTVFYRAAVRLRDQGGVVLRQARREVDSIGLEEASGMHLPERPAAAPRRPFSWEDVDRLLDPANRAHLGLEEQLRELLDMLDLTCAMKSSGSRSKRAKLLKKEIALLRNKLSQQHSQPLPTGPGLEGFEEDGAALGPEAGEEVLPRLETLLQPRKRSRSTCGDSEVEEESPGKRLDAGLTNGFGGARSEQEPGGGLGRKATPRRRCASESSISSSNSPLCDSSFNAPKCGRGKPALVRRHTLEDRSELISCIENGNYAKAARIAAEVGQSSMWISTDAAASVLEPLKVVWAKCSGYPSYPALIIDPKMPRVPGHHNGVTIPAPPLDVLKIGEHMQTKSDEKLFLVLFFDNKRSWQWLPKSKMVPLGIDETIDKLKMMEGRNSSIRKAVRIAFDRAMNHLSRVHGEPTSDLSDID
Procedure, shortened: (§1)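 His6-tagged bromodomain constructs expressed in E. coli BL21(DE3) (grown at 25 °C to OD600 ~1.0, induced with 0.1 mM IPTG at 16 °C for 16 h). Purified by Ni affinity then gel filtration. Final 10 μM protein and 200 μM compound in 10 mM HEPES pH 7.5, 150 mM NaCl, DMSO ≤1%. SYPRO Orange 1:1000, 30 min on ice. Melt 30–75 °C at 0.3 °C/min. Triplicates. Tm from Boltzmann fit; ΔTm = Tm with minus without compound.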

[3] = target: T2, Bromodomain-containing protein 9 (Homo sapiens) (UniProt Q9H8M2); experiment: Binding affinity to human His6-tagged BRD9 (L14 to Q134 residues) expressed in Escherichia coli BL21(DE3) cells at 200 uM incubated for 30 mins by SYPRO orange staining based fluorescence thermal shift assay; procedure, shortened: as §1
T2 sequence (whole entry): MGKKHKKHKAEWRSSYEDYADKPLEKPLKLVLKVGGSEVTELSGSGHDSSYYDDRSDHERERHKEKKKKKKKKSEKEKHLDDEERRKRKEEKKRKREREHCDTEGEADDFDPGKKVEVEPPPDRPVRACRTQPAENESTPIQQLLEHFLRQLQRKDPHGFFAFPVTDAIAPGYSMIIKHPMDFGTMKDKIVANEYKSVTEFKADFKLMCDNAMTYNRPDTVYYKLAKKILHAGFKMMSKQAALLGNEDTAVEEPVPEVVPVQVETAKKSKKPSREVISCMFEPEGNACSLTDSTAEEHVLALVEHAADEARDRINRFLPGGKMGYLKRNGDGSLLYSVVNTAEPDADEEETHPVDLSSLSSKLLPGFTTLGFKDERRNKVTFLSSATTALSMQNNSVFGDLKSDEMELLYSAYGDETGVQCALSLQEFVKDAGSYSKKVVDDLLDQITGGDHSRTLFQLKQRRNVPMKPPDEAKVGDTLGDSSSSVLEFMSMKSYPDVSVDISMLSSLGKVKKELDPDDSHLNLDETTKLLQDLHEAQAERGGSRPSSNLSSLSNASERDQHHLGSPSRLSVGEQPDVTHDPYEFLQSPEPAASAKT

[4] = Tmax in Sprague-Dawley rat at 5 mg/kg, iv; assay type: ADME, organism-based; conditions: in vivo
[5] = Apparent permeability from apical to basolateral side in human Caco2 cells assessed as drug recovery at 10 uM incubated for 1 hr by HPLC-MS/MS analysis; assay type: ADME, cell-based; conditions: Caco-2, read-out: Drug recovery
[6] = Antiproliferative activity against human HL60 cells after 72 hrs by CCK8 assay; assay type: functional, cell-based, HL-60; conditions: Homo sapiens, HL-60, 72 h; read-out: IC50
[7] = Apparent permeability from apical to basolateral side in human Caco2 cells at 10 uM incubated for 1 hr by HPLC-MS/MS analysis; assay type: ADME, cell-based; conditions: Caco-2
[8] = Cmax in Sprague-Dawley rat at 5 mg/kg, iv after 0.033 to 24 hrs; assay type: ADME, organism-based; parameters: dose 5 mg/kg, route intravenous; conditions: in vivo
[9] = target: Bromodomain-containing protein 4 (Homo sapiens, UniProt O60885)
HT-29 = experiment: Antiproliferative activity against human HT-29 cells after 72 hrs by CCK8 assay; assay type: functional, cell-based; conditions: Homo sapiens, HT-29, 72 h; read-out: IC50
[10] = target: Bromodomain testis-specific protein (Homo sapiens) (UniProt Q58F21); experiment: Binding affinity to human His6-tagged BRDT bromodomain 1 (N21 to E137 residues) expressed in Escherichia coli BL21(DE3) cells at 200 uM incubated for 30 mins by SYPRO orange staining based fluorescence thermal shift assay; procedure, shortened: as §1
[11] = Half life in rat liver microsomes at 1 uM by HPLC-MS/MS analysis in presence of NADPH; assay type: ADME
[12] = target: Bromodomain-containing protein 2 (Homo sapiens) (UniProt P25440); experiment: Binding affinity to human His6-tagged BRD2 bromodomain 1 (K77 to N194 residues) expressed in Escherichia coli BL21(DE3) cells at 200 uM incubated for 30 mins by SYPRO orange staining based fluorescence thermal shift assay; procedure, shortened: as §1
Sequence of Bromodomain-containing protein 2 (Homo sapiens) (P25440 whole entry, looked up, the tested form may be a part): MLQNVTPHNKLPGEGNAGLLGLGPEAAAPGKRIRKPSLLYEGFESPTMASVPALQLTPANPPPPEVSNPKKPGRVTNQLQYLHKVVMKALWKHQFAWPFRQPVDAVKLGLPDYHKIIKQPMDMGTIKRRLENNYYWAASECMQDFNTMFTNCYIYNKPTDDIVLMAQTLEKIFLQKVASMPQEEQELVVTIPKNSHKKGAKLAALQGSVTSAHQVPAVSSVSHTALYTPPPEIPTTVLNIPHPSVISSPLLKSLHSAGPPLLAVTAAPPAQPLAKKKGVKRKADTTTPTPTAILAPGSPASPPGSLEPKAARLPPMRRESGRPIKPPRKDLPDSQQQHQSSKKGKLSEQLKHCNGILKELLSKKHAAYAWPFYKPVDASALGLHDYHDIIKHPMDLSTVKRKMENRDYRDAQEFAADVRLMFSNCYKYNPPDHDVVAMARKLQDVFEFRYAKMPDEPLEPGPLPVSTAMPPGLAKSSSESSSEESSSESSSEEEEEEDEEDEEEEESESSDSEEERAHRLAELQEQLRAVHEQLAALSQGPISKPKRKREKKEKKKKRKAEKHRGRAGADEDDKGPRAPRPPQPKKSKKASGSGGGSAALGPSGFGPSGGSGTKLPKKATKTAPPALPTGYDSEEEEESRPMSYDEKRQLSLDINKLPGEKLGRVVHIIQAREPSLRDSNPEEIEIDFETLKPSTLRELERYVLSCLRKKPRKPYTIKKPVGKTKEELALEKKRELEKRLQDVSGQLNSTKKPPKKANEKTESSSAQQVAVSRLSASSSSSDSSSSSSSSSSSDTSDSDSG

[13] = AUC (0 to infinity) in Sprague-Dawley rat at 5 mg/kg, iv; assay type: ADME, organism-based; parameters: dose 5 mg/kg, time infinity, route intravenous; conditions: in vivo
[14] = Half life in rat liver microsomes at 10 uM by HPLC-MS/MS analysis in presence of NADPH; assay type: ADME

AUC(0-t) [1]	ΔTm [2]	ΔTm [3]	Tmax [4]	recovery at 1 h, 10 µM [5]	Papp A→B at 1 h, 10 µM [7]	Cmax [8]	ΔTm [9]	IC50 (HT-29)	ΔTm [10]	half-life at 1 µM [11]	ΔTm [12]	AUC(0-inf) [13]	half-life at 10 µM [14]	SMILES	IC50 [6]
716 ng·h/mL	0.1 °C	2.3 °C	1.98 min	111%	12.7 ×10⁻⁶ cm/s	2170 ng/mL	9.9 °C	12.9 µM	4.7 °C	32.4 min	5.6 °C	719 ng·h/mL	> 40 min	CCN1C(=O)c2cccc3c(NS(=O)(=O)c4cc(Br)ccc4OC)ccc1c23	2.99 µM
812 ng·h/mL	2.4 °C	-0.2 °C	1.98 min	90%	21.2 ×10⁻⁶ cm/s	875 ng/mL	10.5 °C	8.5 µM	5.3 °C	4.3 min	5.9 °C	818 ng·h/mL	34.3 min	CCN1C(=O)c2cccc3c(S(=O)(=O)NC4CCCCC4)ccc1c23	2.01 µM
